Measured values as given in ChEMBL document CHEMBL1126740, “(S)- and (R)-8-(di-n-propylamino)-6,7,8,9-tetrahydro-3H-benz[e]indole-1-carbaldehyde: a new class of orally active 5-HT1A-receptor agonists” (J Med Chem, 1993).
pKi: −log10 of the molar value. Activity calls are given as the source filed them. The rule behind the calls is not given here.

Legend:
[1] = species: Rattus norvegicus; test: Compound was tested for 5HT, Dopamine agonist mediated response in reserpine pretreated rats; mix DA, 5-HT syndrome; assay type: functional, organism-based
Procedure, shortened: (§1)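 Male Sprague-Dawley rats (200–300 g) were given reserpine 5 mg/kg sc 18 h before testing, then the test drug sc in the neck (n = 4). Motor activity was recorded by photocells for 30 min, with gross behaviour observed throughout. 5-HT syndrome: flat body posture, extended limbs, reciprocal forepaw treading. DA response: locomotion and stereotypies.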

[2] = test system: Rattus norvegicus; test: In vivo evaluation for 5-HTP accumulation in the corpus striatum in male rats (sc); assay type: functional
Procedure, shortened: (§2)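 Male Sprague-Dawley rats were pretreated with reserpine 5 mg/kg sc 18 h before dosing. DOPA and 5-HTP in limbic system, striatum and hemispheres were measured by HPLC with electrochemical detection. Dose-response curves used 4–6 dose levels (n = 4) for each region; ED50 was estimated graphically. Partial responses are given as the maximal % reduction at the highest dose tested.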

[3] = test system: Rattus norvegicus; test: In vivo evaluation for 5-HTP accumulation in the hemispheres in male rats (sc); assay type: functional; procedure, shortened: as §2
[4] = test system: Rattus norvegicus; test: In vivo evaluation for 5-HTP accumulation in the limbic system in male rats (sc); assay type: functional; procedure, shortened: as §2
[5] = test system: Rattus norvegicus; test: In vivo evaluation for DOPA accumulation in the hemispheres in male rats at highest dose tested; inactive; assay type: functional, organism-based; procedure, shortened: as §2
[6] = test system: Rattus norvegicus; test: Maximal reduction in percent (Partial response) of DOPA accumulation rat limbic system at highest test dose of […] (sc); assay type: functional
[7] = molecular target: T1, D(2) dopamine receptor (Rattus norvegicus, UniProt P61169); test: Displacement of [3H]spiperone from dopamine receptor D2
T1 sequence (P61169 whole entry): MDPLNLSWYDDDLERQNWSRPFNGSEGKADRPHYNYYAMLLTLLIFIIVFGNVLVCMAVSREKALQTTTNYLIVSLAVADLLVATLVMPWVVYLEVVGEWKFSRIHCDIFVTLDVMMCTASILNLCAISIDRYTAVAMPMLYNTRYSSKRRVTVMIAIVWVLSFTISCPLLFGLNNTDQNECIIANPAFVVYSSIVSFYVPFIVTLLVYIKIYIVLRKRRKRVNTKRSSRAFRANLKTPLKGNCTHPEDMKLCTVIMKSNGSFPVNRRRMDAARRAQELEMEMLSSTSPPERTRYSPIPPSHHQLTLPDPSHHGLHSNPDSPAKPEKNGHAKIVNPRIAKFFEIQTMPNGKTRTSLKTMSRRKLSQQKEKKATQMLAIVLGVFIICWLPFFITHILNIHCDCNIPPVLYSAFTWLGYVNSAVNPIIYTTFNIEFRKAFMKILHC
Procedure, shortened: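 Rat striatal membranes in 50 mM potassium phosphate buffer (3 mg original tissue) incubated with 0.5 nM [3H]spiperone for 10 min at 37 °C. Nonspecific binding was defined with 10 μM 6,7-ADTN. Ki was calculated by Cheng–Prusoff; triplicates, 3–7 experiments.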

[8] = test system: Rattus norvegicus; test: In vivo evaluation for DOPA accumulation in the corpus striatum in male rats (sc); assay type: functional; procedure, shortened: as §2
[9] = species: Rattus norvegicus; test: Compound was tested for 5HT, Dopamine agonist mediated response in reserpine pretreated rats; no change; assay type: functional, organism-based; procedure, shortened: as §1
[10] = test system: Rattus norvegicus; test: In vivo evaluation for DOPA accumulation in the hemispheres in male rats (sc); assay type: functional; procedure, shortened: as §2
[11] = test system: Rattus norvegicus; test: In vivo evaluation for DOPA accumulation in the limbic system in male rats (sc); assay type: functional; procedure, shortened: as §2
[12] = species: Rattus norvegicus; test: Compound was tested for 5-HT behavioral response in reserpine pretreated rats; +5HT syndrome; assay type: functional, organism-based; procedure, shortened: as §1
[13] = test system: Rattus norvegicus; test: In vivo evaluation for DOPA accumulation in the corpus striatum in male rats at highest test dose of 50 uM/Kg (sc); inactive; assay type: functional, organism-based; procedure, shortened: as §2
[14] = test system: Rattus norvegicus; test: In vivo evaluation for DOPA accumulation in the hemispheres in male rats at highest test dose of 50 uM/Kg (sc); inactive; assay type: functional, organism-based; procedure, shortened: as §2
[15] = test system: Rattus norvegicus; test: In vivo evaluation for DOPA accumulation in the limbic system in male rats at highest test dose of 50 uM/Kg (sc); inactive; assay type: functional, organism-based; procedure, shortened: as §2
[16] = test system: Rattus norvegicus; test: Maximal reduction in percent (Partial response) of DOPA accumulation rat hemispheres at highest test dose of 4.0 uM/kg (sc); assay type: functional; procedure, shortened: as §2
[17] = test system: Rattus norvegicus; test: Maximal reduction in percent (Partial response) of DOPA accumulation rat corpus striatum at highest test dose of 3.1 uM/Kg (sc); assay type: functional; procedure, shortened: as §2
[18] = test system: Rattus norvegicus; test: Maximal reduction in percent (Partial response) of DOPA accumulation rat limbic system at highest test dose of 3.1 uM/Kg (sc); assay type: functional
[19] = test system: Rattus norvegicus; test: Maximal reduction in percent (Partial response) of DOPA accumulation rat lhemispheres at highest test dose of 2.0 uM/Kg (sc); assay type: functional; procedure, shortened: as §2
[20] = molecular target: T1, D(2) dopamine receptor; test: In vitro binding affinity against dopamine receptor D2 using [3H]-Raclopride as radioligand in CHO cells (sc); assay type: cell-based
[21] = test system: Rattus norvegicus; test: In vivo evaluation for DOPA accumulation in the hemispheres in male rats at highest test dose of 12.5 uM/Kg (sc); inactive; assay type: functional, organism-based; procedure, shortened: as §2

SMILES | Behavioral response [1] | ED50 [2] [µmol/kg] | ED50 [3] [µmol/kg] | ED50 [4] [µmol/kg] | pKi [7] | ED50 [8] [µmol/kg] | ED50 [11] [µmol/kg] | Behavioral response [12] | further results
CCCN(CCC)[C@@H]1CCc2ccc3[nH]ccc3c2C1 | Active | 0.25 | 0.41 | 0.2 | 7.00 | 0.16 | – | – | ED50 [5]: inactive; Reduction [6]: 37%
CN(C)[C@H]1CCc2ccc3[nH]ccc3c2C1 | – | 3.9 | 2.7 | 3.9 | – | 8 | 4.2 | – | Behavioral response [9]: inactive; ED50 [10]: 13 µmol/kg
CCCN(CCC)[C@H]1CCc2cccc(O)c2C1 | – | 0.065 | 0.077 | 0.061 | 5.29 | – | – | Active | ED50 [13]: inactive; ED50 [14]: inactive; ED50 [15]: inactive
CN(C)C1CCc2ccc3[nH]ccc3c2C1 (racemic) | – | 0.3 | 0.4 | 0.3 | – | 0.4 | 0.3 | Active | Reduction [16]: 34%
CCCN(CCC)[C@@H]1CCc2cccc(O)c2C1 | – | 0.047 | 0.05 | 0.036 | 6.08 | – | – | Active | ED50 [13]: inactive; ED50 [14]: inactive; ED50 [15]: inactive
CCCN(CCC)[C@H]1CCc2ccc3[nH]ccc3c2C1 | Active | 0.3 | 0.2 | 0.16 | 6.84 | – | – | – | ED50 [5]: inactive; Reduction [17]: 37%; Reduction [18]: 31%
CN(C)[C@@H]1CCc2ccc3[nH]ccc3c2C1 | Active | 0.1 | 0.4 | 0.4 | – | 0.4 | 0.3 | – | Reduction [19]: 30%
CCCN(CCC)C1CCc2ccc3[nH]cc(C=O)c3c2C1 (racemic) | – | 0.054 | 0.067 | 0.06 | 6.92 | 1.8 | 0.47 | Active | pKi [20]: 7.40; ED50 [21]: inactive
